Source: ChEMBL document CHEMBL1125163, “Evolution of a series of peptidoleukotriene antagonists: synthesis and structure-activity relationships of 1,6-disubstituted indoles and indazoles” (J Med Chem, 1990)

What was measured:
Cavia porcellus [1] = species: Cavia porcellus; test: Percent inhibition of the LTE4- induced contraction of guinea pig tracheal spirals at concentration of 5 uM; format: functional; details: Trachea
How it was run: (§1)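 Guinea pig trachea cut into spiral strips, each trachea split into paired sections. Tissue bath at 37 °C in modified Krebs buffer gassed with 95% O2/5% CO2, 2 g resting tension, 60 min stabilization. After reproducible responses to 10 nM LTE4, compound was added for 10 min, then LTE4 challenge repeated. Percent inhibition is the 2nd vs 3rd response, adjusted by subtracting the vehicle-treated paired section. Paired t test, p < 0.05.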

[2] = Selectivity ratio of the compound; format: functional
[3] = pKB value of the compound
How it was run: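 Guinea pig tracheal strips at 37 °C in Krebs buffer. Cumulative LTE4 concentration-response curves were built in log increments, with responses expressed as % of the maximum to 30 µM carbachol. Antagonist was incubated 30 min before the curve, with vehicle on paired controls. EC50 came from linear regression. KB = [antagonist]/(dose ratio − 1) by the Furchgott method. One curve per tissue.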

Cavia porcellus [4] = species: Cavia porcellus; test: Percent inhibition of the LTE4- induced contraction of guinea pig tracheal spirals at the concentration of 0.5 uM; format: functional; details: Trachea; how it was run: as §1
Cavia porcellus [5] = test: Percent protection was determined from the time delay to the onset of dyspnea compared to that of control guinea pig at a concentration of 100 uM/kg; format: functional
How it was run: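 Conscious guinea pigs were pretreated ip with indomethacin (10 mg/kg) and propranolol (5 mg/kg). Compound was given orally in poly(ethylene glycol) 60 min before challenge with aerosolized 60 µM LTD4 for up to 5 min. End point was labored abdominal breathing, scored blind. % protection = (drug time − mean control time)/(max aerosol time − mean control time) × 100, with at least two vehicle animals per run.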

Cavia porcellus [6] = species: Cavia porcellus; test: Percent inhibition of the LTE4- induced contraction of guinea pig tracheal spirals at the concentration of 0.1 uM; format: functional; details: Trachea; how it was run: as §1

SMILES: CCCCCC(=O)Nc1ccc2ccn(Cc3ccc(C(=O)O)cc3OC)c2c1
- inhibition at 5 µM (Cavia porcellus [1]): 70%
- Selectivity ratio [2]: 100
- pKB [3]: 6

SMILES: CCCCOC(=O)Nc1ccc2ccn(Cc3ccc(C(=O)O)cc3OC)c2c1
- inhibition at 0.5 µM (Cavia porcellus [4]): 54%

SMILES: COc1cc(C(=O)O)ccc1Cn1ccc2ccc(NC(=O)OC3CCCC3)cc21
- Protection (Cavia porcellus [5]): 23%
- inhibition at 0.1 µM (Cavia porcellus [6]): 61%
